Compounds with a hit are over-represented: about 1.8% of the library has one in this group of screens.
TCR CD3 inh: inhibitors of human TCR-CD3 interaction; TAMRA-labeled TCR probe fluorescence, biochemical; inhibition, % at 9.4 µM; actives 0.37% (n = 360,000); in the data active means inhibition above about 19%;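 further: recombinant mutant TCR 2C K166C tagged with TAMRA read by polarization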
HTRA1 inhibitor: blocks human HTRA1 serine peptidase; recombinant HTRA1, FP-rhodamine activity-based probe, fluorescence polarization; inhibition, % at 5.96 µM; actives 0.5% (n = 340,000); AID 504803; in the data active means inhibition above about 36%
Tn6 DDE FP: DD(E)-Tn6 binding inhibition, primary FP screen; P02675; Fibrin DD(E) TRITC-Tn6 fluorescence polarization displacement; inhibition, % at 8.3 µM; actives 0.21% (n = 370,000); AID 720509;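 active means inhibition above a per-campaign cutoff: mean of compounds within control limits plus 3 SD, cut at about 15% in these data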
Target sequence (P02675 whole entry, looked up): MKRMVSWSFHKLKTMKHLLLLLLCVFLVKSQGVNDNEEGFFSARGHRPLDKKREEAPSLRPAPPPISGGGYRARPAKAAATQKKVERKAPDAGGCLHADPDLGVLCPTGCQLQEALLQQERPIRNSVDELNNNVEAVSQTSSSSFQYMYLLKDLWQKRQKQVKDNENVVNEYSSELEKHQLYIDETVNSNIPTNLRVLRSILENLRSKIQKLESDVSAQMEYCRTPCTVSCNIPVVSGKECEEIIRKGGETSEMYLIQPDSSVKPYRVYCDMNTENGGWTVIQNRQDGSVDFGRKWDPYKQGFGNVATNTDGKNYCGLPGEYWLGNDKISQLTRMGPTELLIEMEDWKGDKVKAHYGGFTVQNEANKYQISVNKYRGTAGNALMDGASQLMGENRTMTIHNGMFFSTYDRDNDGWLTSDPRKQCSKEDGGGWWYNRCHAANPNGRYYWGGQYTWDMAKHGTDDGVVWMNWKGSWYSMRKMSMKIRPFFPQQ
Tn7 DDE FP: inhibitors of Tn7 peptide binding to human fibrin DD(E). FP displacement of FITC-Tn7 peptide from fibrin DD(E); 0% = median of compound wells per plate. inhibition, % at 8.3 µM. actives 0.13% (n = 370,000). AID 720508;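 active means inhibition above the mean of compounds falling within the control limits plus 3 SD of them, cut at about 14% in these data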
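assay system = human clot-derived fibrin DD(E) complex | quantity = Fibrin-DD(E) at 2 µM final | timing = 10 min preincubation, 3 h with tracer, room temperature | signal = fluorescence polarization | measure = percent inhibition | benchmarks = high control wells with 10 µM unlabelled Aha-Tn7 peptide (full inhibition) | replicates = singlicate testing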
ABHD4 inh: inhibits mouse alpha/beta hydrolase domain 4; purified mABHD4, FP-Rh probe fluorescence polarization; AID 720543; inhibition, % at 8.92 µM; actives 0.54% (n = 370,000); Q8VD66;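 active means inhibition exceeding the mean over every tested compound plus 3 SD, cut at about 30% in these data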
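Doses – 8.92 µM, single dose · Material – wild-type mouse ABHD4 protein · Replication – single well per compound (singlicate) · Measure – percent inhibition of probe binding, normalized to plate controls · Schedule – 45 min compound pre-incubation plus 60 min probe step, 25 °C · Detection – fluorescence polarization with parallel and perpendicular emission, 525/598 nm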
SIAE inh: human SIAE inhibition, primary screen; SIAE FP-Rh probe binding, fluorescence polarization; inhibition, % at 9.66 µM; actives 0.69% (n = 370,000);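 active means inhibition above a cutoff: mean of compounds within the control limits plus 3 SD of those, cut at about 17% in these data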
ABHD4 confirm: ABHD4 (mouse) inhibition, FP confirmation; purified mABHD4, FP-Rh probe fluorescence polarization; inhibition, % at 8.92 µM; actives 55% (n = 1,800); shares compounds with ABHD4 inh;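 active means mean inhibition across replicates above the hit cutoff set in the primary screen, cut at about 30% in these data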
A number is an active result; 0 = inactive; - = no result shown.

SMILES | TCR CD3 inh | HTRA1 inhibitor | Tn6 DDE FP | Tn7 DDE FP | ABHD4 inh | SIAE inh | ABHD4 confirm
COc1ccc(CNS(=O)(=O)/C=C/c2ccccc2CNC(=O)OC(C)(C)C)cc1 | - | - | 0 | 0 | 0 | 0 | -
O=C(COC(=O)c1ccc(F)cc1)Nc1ccccc1N1CCOCC1 | 0 | 0 | 0 | 0 | 0 | 0 | -
O=C(CSc1nnc(-c2cccnc2)n1-c1ccc(Cl)cc1)c1ccc(F)cc1 | - | - | 0 | 0 | 0 | 0 | -
Nc1ncnc2c1ncn2[C@@H]1O[C@H](C(=O)N[C@@H](CCc2ccccc2)C(=O)N2CCN(C(=O)N3CCCCC3)CC2)[C@@H](O)[C@H]1O | 0 | - | 0 | 0 | 0 | 0 | -
O=C(O)c1cc(S(=O)(=O)Nc2ccccc2C(=O)O)ccc1O | 0 | 0 | 0 | 0 | 0 | 0 | -
NC(=O)c1ccsc1NC(=O)c1ccc([N+](=O)[O-])o1 | 0 | 0 | 0 | 0 | 49.8 | 0 | 56.3
Nc1nc(N)c(N=O)c(Nc2ccc(Cl)c(Cl)c2)n1 | 0 | - | 0 | 0 | 30.8 | 0 | 33.0
S=C(NCCNC(=S)Nc1ccccc1)Nc1ccccc1 | 0 | 0 | 0 | 0 | 0 | 0 | -
O=C(Nc1ccc([N+](=O)[O-])cc1)C(=O)Nc1cccc(C(=O)O)c1 | 0 | 0 | 0 | 0 | 30.1 | 0 | 0
COc1ccc(O)c(/C=N/Nc2nc3ccccc3[nH]2)c1 | 0 | 0 | 0 | 0 | 0 | 0 | -
Cc1ccc(NC(=O)[C@@H](Cc2ccccc2)NC(=O)[C@H]2O[C@@H](n3ccc(=O)[nH]c3=O)[C@H](O)[C@@H]2O)cc1C | 0 | - | 0 | 0 | 0 | 0 | -
COc1ccccc1CNc1nc(NCc2ccc(C(C)C)cc2)c2sccc2n1 | 0 | - | 0 | 0 | 35.6 | 0 | 33.6
COc1ccc(/C=N/NC(=S)Nc2ccccc2[N+](=O)[O-])cc1O | 0 | 0 | 0 | 0 | 44.2 | 0 | 0
CCOc1cc(N2CCOCC2)c(OCC)cc1NC(=O)c1ccc(OC)cc1 | 0 | 0 | 0 | 0 | 0 | 0 | -
COc1ccc(C)cc1Cn1nnc2ccccc21 | 0 | 0 | 0 | 0 | 0 | 0 | -
COC(=O)c1cc(-c2cccc(OC(F)(F)F)c2)c(=O)n2c1CCC2 | - | - | 0 | 0 | 0 | 0 | -
COc1ccccc1CNc1nc(NCCOc2ccccc2Cl)c2sccc2n1 | 0 | - | 0 | 0 | 30.6 | 0 | 69.2
O=c1oc2cc(O)ccc2cc1S(=O)(=O)c1ccccc1 | 0 | 0 | 0 | 0 | 0 | 0 | -
CCCCn1c(N)c(N(CCOC)C(=O)C2CCN(S(=O)(=O)c3ccc(C)cc3)CC2)c(=O)[nH]c1=O | 0 | 0 | 0 | 0 | 0 | 0 | -
NC(=O)c1ncn([C@@H]2O[C@H](C(=O)N3CCN(CC(=O)Nc4ccccn4)CC3)[C@@H](O)[C@H]2O)n1 | 0 | - | 0 | 0 | 0 | 0 | -
C[C@H](CO)N1C[C@H](C)[C@@H](CN(C)C(=O)NC2CCCCC2)Oc2c(NC(=O)C3CCCCC3)cccc2C1=O | 0 | 0 | 0 | 0 | 0 | 0 | -
O=C(COC(=O)c1cc(S(=O)(=O)N2CCCC2)ccc1O)Nc1ccc(SC(F)F)cc1 | 0 | 0 | 0 | 0 | 31.2 | 0 | 0
NC1=[N+](Cc2ccccc2)C[C@H]2C(=C3CCCC[C@H]3n3c(=O)n(-c4ccccc4)c(=O)n32)N1 | - | - | 0 | 0 | 0 | 0 | -
CCOC(=O)/C(=N\Nc1ccccc1)P(=O)(c1ccccc1)c1ccccc1 | 0 | 0 | 0 | 0 | 29.8 | 0 | 0
O=C(CCNC(=O)c1ccccc1)NNC(=O)c1ccccc1Br | 0 | 0 | 0 | 0 | 0 | 0 | -
SMILES | TCR CD3 inh | HTRA1 inhibitor | Tn6 DDE FP | Tn7 DDE FP | ABHD4 inh | SIAE inh | ABHD4 confirm
C=CCN1C(=O)[C@@H](CC(=O)NCc2cccc3ccccc23)[C@]2(C(=O)OC)CCCCC=C12 | - | - | 0 | 0 | 0 | 0 | -
COC1=CC(=O)OC(c2ccccc2C(F)(F)F)C1 (configuration not stated) | 0 | - | 0 | 0 | 0 | 0 | -
CCCOc1ccccc1-n1sc2c(c1=S)-c1cc(OC)cc3c1N(C(=O)C3=O)C2(C)C | 0 | 0 | 0 | 0 | 34.6 | 0 | 60.1
Brc1cccc(C=Nc2cccc3ncccc23)c1 | 0 | 0 | 0 | 0 | 0 | 0 | -
OC(COc1ccccc1)CN1CCCCC1 (configuration not stated) | 0 | 0 | 0 | 0 | 0 | 0 | -
O=C(N/N=C/c1ccncc1)c1cc2ccccc2cc1O | 0 | 0 | 0 | 0 | 42.6 | 0 | 0
Cc1cccc2c(N=Nc3ccc(S(=O)(=O)Nc4ccc(Cl)cc4)cc3[N+](=O)[O-])c(O)[nH]c12 | 0 | 0 | 0 | 0 | 40 | 0 | 38
CC1OC2CC(=O)OC2C2=C1C(=O)c1c(O)cccc1C2=O (configuration not stated) | 0 | - | 0 | 0 | 38.0 | 0 | 34.8
Cc1ccc(NC2=C/C(=N/S(=O)(=O)c3cccs3)c3ccccc3C2=O)cc1C | 0 | 0 | 0 | 0 | 0 | 0 | -
CCCN(CCC)CCN1CCN(C(=O)[C@H](CCc2ccccc2)NC(=O)[C@H]2O[C@@H](n3cnc4c(N)ncnc43)[C@H](O)[C@@H]2O)CC1 | 0 | - | 0 | 0 | 0 | 0 | -
COc1ccc(S(=O)(=O)N2CCC(NC(=O)c3ccccc3)CC2)cc1 | 0 | 0 | 0 | 0 | 39.3 | 0 | 0
COc1ccc(-c2sc3cc4c(cc3c2C#CC2(N)CCCCC2)OCO4)cc1 | 0 | 0 | 0 | 0 | 32 | 0 | 30
CCOc1ccc2[nH]c3c(NCCN(C)C)ncnc3c2c1 | 0 | 0 | 0 | 0 | 0 | 0 | -
O=Cc1cc(OCc2ccccc2)ccc1[B-](F)(F)F | 0 | 0 | 0 | 0 | 45.3 | 0 | 43.3
CCCCCCCCN1C(=O)[C@@H](CC(=O)NCCC(C)C)C[C@@]2(C(=O)OC)C1=C[C@H](COCc1ccccc1)O[C@@H]2C | - | - | 0 | 0 | 0 | 0 | -
CCCCOc1ccc(CSC(=N)N)cc1Cl | 0 | 0 | 0 | 0 | 38 | 0 | 0
CCN(CC)S(=O)(=O)c1ccc(N2CCCCC2)c(NC(=O)C2CSC3(C)CCC(=O)N23)c1 (configuration not stated) | 0 | 0 | 0 | 0 | 39.9 | 0 | 36.4
c1cc2c(cc1C1CCCCC1)c1c3n2CCCNC3CCC1 (configuration not stated) | 0 | 0 | 0 | 0 | 35.5 | 0 | 57.2
C#CCCCN([C@H](C(=O)OC)C(C)C)S(=O)(=O)c1ccc(F)cc1Br | - | - | 0 | 0 | 0 | 0 | -
COc1ccc(N=Nc2cc(C)c(O)c(CN3CCCCC3)c2)cc1 | 0 | 0 | 0 | 0 | 0 | 0 | -

Screening data: PubChem BioAssay, The Scripps Research Institute Molecular Screening Center
